Assays:
[1] = Mean residence time in Sprague-Dawley rat at 10 mg/kg, iv; format: ADME, organism-based; parameters: dose 10 mg/kg, route intravenous; settings: in vivo
Procedure, shortened: (§1)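 Rats fasted 12 h, then dosed orally by gavage or by bolus tail-vein injection at 2 ml/kg. Compound given as a 5 mg/ml solution in N-methyl-2-pyrrolidone/Tween 80/water (1:2:7). Samples taken at various times (n = 5) and stored at −70 °C. Plasma deproteinized with acetonitrile containing carbamazepine internal standard, then quantified by LC-MS/MS.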

[2] = Clearance in Sprague-Dawley rat at 10 mg/kg, iv; format: ADME, organism-based; parameters: dose 10 mg/kg, route intravenous; settings: in vivo; procedure, shortened: as §1
[3] = Terminal half life in Sprague-Dawley rat at 10 mg/kg, po; format: ADME, organism-based; parameters: dose 10 mg/kg, route oral; settings: in vivo, read-out: beta t1/2; procedure, shortened: as §1
Mus musculus [4] = experiment: Antiobesity activity in B6.V/J ob/ob mouse assessed as change in gonadal adipose tissue weight at 5 mg/kg, po bid measured after 14 days (reference value: 3.599 +/- 0.155 g); format: functional
Mus musculus [5] = experiment: Antiobesity activity in B6.V/J ob/ob mouse assessed as change in gonadal adipose tissue weight at 25 mg/kg, po bid measured after 14 days (reference value: 3.599 +/- 0.155 g); format: functional
Mus musculus [6] = experiment: Antiobesity activity in B6.V/J ob/ob mouse assessed as change in thymus weight at 25 mg/kg, po bid measured after 14 days (reference value: 0.029 +/- 0.006 g); format: functional
Mus musculus [7] = experiment: Antiobesity activity in B6.V/J ob/ob mouse assessed as change in thymus weight at 5 mg/kg, po bid measured after 14 days (reference value: 0.029 +/- 0.006 g); format: functional
Mus musculus [8] = experiment: Antiobesity activity in B6.V/J ob/ob mouse assessed as change in liver weight at 5 mg/kg, po bid measured after 14 days (reference value: 3.396 +/- 0.162 g); format: functional
Mus musculus [9] = experiment: Antiobesity activity in B6.V/J ob/ob mouse assessed as inhibition of food intake at 12.5 mg/kg, ip measured up to 12 hrs relative to vehicle-treated control; format: functional; settings: route intraperitoneal
Procedure, shortened: (§2)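 Male mice were acclimated 1 week at 23 ± 3 °C and 50 ± 20% humidity, then fasted 24 h. They were dosed once intraperitoneally with vehicle or compound: 50 mg/kg in C57BL/6, or 12.5, 25 or 50 mg/kg in B6.V-Lep^ob/J. Food intake was measured at 2, 6 and 12 h versus vehicle control.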

Mus musculus [10] = experiment: Antiobesity activity in B6.V/J ob/ob mouse assessed as inhibition of food intake at 12.5 mg/kg, ip measured up to 2 hrs relative to vehicle-treated control; format: functional; settings: route intraperitoneal; procedure, shortened: as §2
[11] = molecular target: 5-hydroxytryptamine receptor 7 (Homo sapiens, UniProt P34969); experiment: Displacement of [3H]-LSD from human recombinant 5HT-7 receptor expressed in CHOK1 cell membranes after 120 mins; parameters: species or system CHO-K1
5-hydroxytryptamine receptor 7, sequence (P34969 whole entry): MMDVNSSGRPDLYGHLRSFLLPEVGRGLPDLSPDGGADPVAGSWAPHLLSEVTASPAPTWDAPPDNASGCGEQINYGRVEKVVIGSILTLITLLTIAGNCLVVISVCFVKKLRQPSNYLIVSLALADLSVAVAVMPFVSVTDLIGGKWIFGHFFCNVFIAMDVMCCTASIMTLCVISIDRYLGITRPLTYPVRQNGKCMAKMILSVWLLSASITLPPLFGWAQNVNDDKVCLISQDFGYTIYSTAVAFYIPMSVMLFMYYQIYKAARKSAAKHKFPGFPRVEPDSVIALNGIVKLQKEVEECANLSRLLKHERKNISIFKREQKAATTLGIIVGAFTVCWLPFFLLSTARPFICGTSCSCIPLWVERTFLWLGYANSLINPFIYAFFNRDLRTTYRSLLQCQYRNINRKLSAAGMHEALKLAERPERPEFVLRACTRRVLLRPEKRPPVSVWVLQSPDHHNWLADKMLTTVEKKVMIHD
Procedure, shortened: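 CHO-K1 membranes expressing human 5-HT7 incubated with 3 nM [3H]LSD for 120 min at 27 °C in 50 mM Tris-HCl pH 7.4, 10 mM MgSO4, 0.5 mM EDTA. Filtered on glass-fiber filters presoaked in 0.3% PEI. Methiothepin defined nonspecific binding.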

Cl.Clc1cccc(Nc2nc(Cc3ccccc3)nc3c2CCNCC3)c1 showed an MRT [1] of 1.88 h, a clearance [2] of 5.83 L/h/kg and a half-life [3] of 12.7 h. The Activity (Mus musculus [4]) was 3.776 g, the Activity (Mus musculus [5]) was 3.127 g and the Activity (Mus musculus [6]) was 0.034 g. For the same compound, the Activity (Mus musculus [7]) was 0.033 g, the Activity (Mus musculus [8]) was 3.394 g and the inhibition in vivo at 12.5 mg/kg (Mus musculus [9]) was 47.8%. The inhibition in vivo at 12.5 mg/kg (Mus musculus [10]) was 98.6% and the IC50 [11] was 1 µM.

Reference: ChEMBL document CHEMBL2390866, “Novel pyrimidoazepine analogs as serotonin 5-HT(2A) and 5-HT(2C) receptor ligands for the treatment of obesity” (Eur J Med Chem, 2013)
